Consider five compounds from ChEMBL document CHEMBL4627297, “Comparative reactivity analysis of small-molecule thiol surrogates” (Bioorg Med Chem, 2020).

As usually defined, the half-life is the time in which the quantity being followed falls by half.

Data set [1] is described as follows: Drug reactivity against cysteamine in pH 7.4 PBS buffer assessed as half life at 250 uM measured up to 72 hrs by HPLC-MS/MS analysis. It counts as ADME. As to conditions: PBS buffer with cysteamine (thiol reactivity). A digest of the protocol: (§1)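 Fragment (500 µM in PBS pH 7.4 with 10% acetonitrile and 200 µM indoprofen internal standard) was mixed 1:1 with 10 mM thiol surrogate in PBS. Final concentrations were 250 µM fragment, 5 mM thiol, 100 µM indoprofen and 5% acetonitrile, giving pseudo-first-order conditions. HPLC sampling at 0, 1, 2, 4, 8, 12, 24, 48 and 72 h.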

The nature of data set [2]: Drug reactivity against N-bezoyl-cysteamine in pH 7.4 PBS buffer assessed as half life at 250 uM measured up to 72 hrs by HPLC analysis. In kind it is ADME. As to conditions: PBS buffer with N-benzoyl-cysteamine (thiol reactivity). The method in brief:
as §1

A short description of data set [3]: Drug reactivity against cysteine in pH 7.4 PBS buffer assessed as half life at 250 uM measured up to 72 hrs by HPLC-MS/MS analysis. In kind it is ADME. The settings on record: PBS buffer with cysteine (thiol reactivity). A digest of the protocol:
as §1

The nature of data set [4]: Drug reactivity against N-acetyl-cysteine in pH 7.4 PBS buffer assessed as half life at 250 uM measured up to 72 hrs by HPLC-MS analysis. It counts as ADME. As to conditions: PBS buffer with N-acetyl-cysteine (thiol reactivity). The method in brief: as §1
The nature of data set [5]: Drug reactivity against N-benzoyl-cysteine in pH 7.4 PBS buffer assessed as half life at 250 uM measured up to 72 hrs by HPLC-MS analysis. It counts as ADME. The settings on record: PBS buffer with N-benzoyl-cysteine (thiol reactivity). A digest of the protocol: as §1
Data set [6] can be described thus: Drug reactivity against glutathione in pH 7.4 PBS buffer assessed as half life at 250 uM measured up to 72 hrs by HPLC analysis. The settings on record: PBS buffer with glutathione (thiol reactivity). In kind it is ADME. A digest of the protocol:
as §1

The nature of data set [7]: Drug reactivity against N-benzoyl-glutathione in pH 7.4 PBS buffer assessed as half life at 250 uM measured up to 72 hrs by HPLC-MS/MS analysis. The settings on record: PBS buffer with N-benzoyl-glutathione (thiol reactivity). It counts as ADME. The method in brief:
as §1

A short description of data set [8]: Solubility of the compound in pH 7.4 PBS buffer. It counts as physicochemical. A digest of the protocol:
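Solubility was judged by eye as the absence of precipitation during the thiol reactivity incubations. Conditions were 250 µM fragment in PBS pH 7.4 with 5% acetonitrile, over up to 72 h.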

As for `FC(F)(F)c1cc(S)cc(C(F)(F)F)c1`, the half-life at 250 µM in data set [1] is above 3000 min; in data set [2], above 3000 min; in data set [3], above 3000 min; in data set [4] it was 33 h; in data set [5], above 3000 min; in data set [6], 1890 min. For the same compound, in data set [7], the half-life at 250 µM was 11.2 h. Also, the solubility result in data set [8] was “Soluble”.
Regarding `Fc1cc(C(F)(F)F)cc(C(F)(F)F)c1`, the half-life at 250 µM is above 3000 min in data set [1]; above 3000 min in data set [2]; above 3000 min in data set [3]; above 50 h in data set [4]; above 3000 min in data set [5]; above 50 h in data set [7]. In data set [8], the solubility entry was “Soluble”.
For the compound `C=CC(=O)Oc1cc(C(F)(F)F)cc(C(F)(F)F)c1`, the half-life at 250 µM is below 1.02 min in data set [1]; below 1.02 min in data set [2]; below 1.02 min in data set [3]; below 0.017 h in data set [4]; below 1.02 min in data set [5]; below 1.02 min in data set [6]. Moreover, in data set [7], the half-life at 250 µM was below 0.017 h. Also, the solubility entry in data set [8] is given as “Soluble”.
In the case of `FC(F)(F)c1cc(N=C=S)cc(C(F)(F)F)c1`, the half-life at 250 µM in data set [1] was below 1.02 min; in data set [2], below 1.02 min; in data set [3], below 1.02 min; in data set [4] it was below 0.017 h; in data set [5], 1.02 min; in data set [6], below 1.02 min. In addition, in data set [7], the half-life at 250 µM was below 0.017 h. For the same compound, in data set [8], the solubility result was “Soluble”.
For `O=C(CBr)c1cc(C(F)(F)F)cc(C(F)(F)F)c1`, the half-life at 250 µM in data set [1] is below 1.02 min; in data set [2], below 1.02 min; in data set [3], below 1.02 min; in data set [4] it was below 0.017 h; in data set [5], below 1.02 min; in data set [6] it was below 1.02 min. The half-life at 250 µM in data set [7] was below 0.017 h. Further, the solubility entry in data set [8] is given as “Soluble”.
